Data as given in ChEMBL document CHEMBL1154204, “Design, synthesis and pharmacological screening of novel nitric oxide donors containing 1,5-diarylpyrazolin-3-one as nontoxic NSAIDs” (Eur J Med Chem, 2009).
In brackets after ≈: the same amount, converted by molar mass.

Assays:
[1] = tested on: Rattus norvegicus; assay: Gastrointestinal toxicity in Wistar rat assessed as ulcer index at 34.84 mg/kg, po; type: organism-based; design: dose 34.84 mg/kg, route oral; conditions: in vivo
[2] = tested on: Rattus norvegicus; assay: Gastrointestinal toxicity in Wistar rat assessed as ulcer index at 38.27 mg/kg, po; type: organism-based; design: dose 38.27 mg/kg, route oral; conditions: in vivo
[3] = tested on: Aorta; assay: Vasorelaxant activity in Wistar rat aorta assessed as inhibition of norepinephrine-induced contractions; type: functional, tissue-based
In short: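 Endothelium-intact aortic rings were accepted only if relaxation was ≥70% of the NE-induced contraction. Rings were then contracted with NE or 30 mM KCl, and test compounds were added cumulatively once a stable plateau was reached. EC50 values were calculated from cumulative concentration-response curves.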

[4] = tested on: Rattus norvegicus; assay: Gastrointestinal toxicity in Wistar rat assessed as gastric mucosal layer disruption at 40.71 mg/kg, po by histopathological study; type: organism-based, Gastric mucosa; design: dose 40.71 mg/kg, route oral; conditions: in vivo
[5] = tested on: Rattus norvegicus; assay: Gastrointestinal toxicity in Wistar rat assessed as gastric mucosal layer disruption at 34.84 mg/kg, po by histopathological study; type: organism-based, Gastric mucosa; design: dose 34.84 mg/kg, route oral; conditions: in vivo
[6] = tested on: Rattus norvegicus; assay: Antiinflammatory activity in Wistar rat assessed as inhibition of carrageenan-induced paw edema measured after 3 hrs at 6 mg/kg, po equimolar dose of indomethacin administered 1 hr before carrageenan challenge; type: functional
In short: (§1)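 Wistar rats of either sex, 120–140 g, fasted 24 h, n = 6 per group. Compounds were suspended in 1.0% aqueous sodium CMC and dosed orally, equimolar to indomethacin 6 mg/kg, 1 h before subplantar carrageenan (1.0% w/v, 0.1 mL) into the right hind paw. Paw volume was read by plethysmometer before and after injection. Results are % inhibition versus vehicle control. ANOVA with Dunnett's test.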

[7] = tested on: Rattus norvegicus; assay: Gastrointestinal toxicity in Wistar rat assessed as ulcer incidence at 34.84 mg/kg, po; type: organism-based; design: dose 34.84 mg/kg, route oral; conditions: in vivo
[8] = tested on: Rattus norvegicus; assay: Gastrointestinal toxicity in Wistar rat assessed as ulcer incidence at 38.27 mg/kg, po; type: organism-based; design: dose 38.27 mg/kg, route oral; conditions: in vivo
[9] = tested on: Rattus norvegicus; assay: Gastrointestinal toxicity in Wistar rat assessed as ulcer index at 40.71 mg/kg, po; type: organism-based; design: dose 40.71 mg/kg, route oral; conditions: in vivo
[10] = tested on: Mus musculus; assay: Analgesic activity in Swiss albino mouse assessed as inhibition of acetic acid-induced writhing at 0.00001911 mol/kg, po administered 1 hr before acetic acid challenge measured after 25 mins; type: functional
In short: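 Acetic acid writhing in mice. Compounds were suspended in 1.0% aqueous sodium CMC and given orally at equimolar doses equivalent to 6 mg/kg indomethacin (0.00001911 mol/kg). Writhes were counted over 25 min after treatment, n = 6, and reported as % inhibition versus vehicle control. One-way ANOVA with Dunnett's test.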

[11] = tested on: Rattus norvegicus; assay: Gastrointestinal toxicity in Wistar rat assessed as gastric mucosal layer disruption at 33.70 mg/kg, po by histopathological study; type: organism-based, Gastric mucosa; design: dose 33.7 mg/kg, route oral; conditions: in vivo, 33.7 mg/kg
[12] = tested on: Rattus norvegicus; assay: Gastrointestinal toxicity in Wistar rat assessed as ulcer incidence at 33.70 mg/kg, po; type: organism-based; design: dose 33.7 mg/kg, route oral; conditions: in vivo, 33.7 mg/kg
[13] = tested on: Rattus norvegicus; assay: Antiinflammatory activity in Wistar rat assessed as inhibition of carrageenan-induced paw edema measured after 2 hrs at 6 mg/kg, po equimolar dose of indomethacin administered 1 hr before carrageenan challenge; type: functional; in short: as §1
[14] = Induction of nitric oxide release at 0.1 mM in pH 7.4 phosphate buffer in presence of 5 mM L-cysteine by Griess method; conditions: pH 7.4, 100 µM
[15] = tested on: Rattus norvegicus; assay: Gastrointestinal toxicity in Wistar rat assessed as gastric mucosal layer disruption at 38.27 mg/kg, po by histopathological study; type: organism-based, Gastric mucosa; design: dose 38.27 mg/kg, route oral; conditions: in vivo
[16] = tested on: Rattus norvegicus; assay: Antiinflammatory activity in Wistar rat assessed as inhibition of carrageenan-induced paw edema measured after 1 hr at 6 mg/kg, po equimolar dose of indomethacin administered 1 hr before carrageenan challenge; type: functional; in short: as §1
[17] = tested on: Rattus norvegicus; assay: Gastrointestinal toxicity in Wistar rat assessed as ulcer incidence at 40.71 mg/kg, po; type: organism-based; design: dose 40.71 mg/kg, route oral; conditions: in vivo
[18] = tested on: Rattus norvegicus; assay: Gastrointestinal toxicity in Wistar rat assessed as ulcer index at 33.70 mg/kg, po; type: organism-based; design: dose 33.7 mg/kg, route oral; conditions: in vivo, 33.7 mg/kg
[19] = tested on: Rattus norvegicus; assay: Gastrointestinal toxicity in Wistar rat assessed as gastric mucosal layer disruption at 24 mg/kg, po by histopathological study; type: organism-based, Gastric mucosa; design: dose 24 mg/kg, route oral; conditions: in vivo
[20] = tested on: Rattus norvegicus; assay: Gastrointestinal toxicity in Wistar rat assessed as ulcer incidence at 24 mg/kg, po; type: organism-based; design: dose 24 mg/kg, route oral; conditions: in vivo
[21] = tested on: Rattus norvegicus; assay: Antiinflammatory activity in Wistar rat assessed as inhibition of carrageenan-induced paw edema measured after 3 hrs at 6 mg/kg, po administered 1 hr before carrageenan challenge; type: functional; in short: as §1
[22] = tested on: Rattus norvegicus; assay: Antiinflammatory activity in Wistar rat assessed as inhibition of carrageenan-induced paw edema measured after 1 hr at 6 mg/kg, po administered 1 hr before carrageenan challenge; type: functional; in short: as §1
[23] = tested on: Rattus norvegicus; assay: Antiinflammatory activity in Wistar rat assessed as inhibition of carrageenan-induced paw edema measured after 2 hrs at 6 mg/kg, po administered 1 hr before carrageenan challenge; type: functional; in short: as §1

| SMILES | EC50 [3] | Activity [14] | Activity [1] | Activity [2] | Activity [4] | Activity [5] | inhibition in vivo [6] | Activity [7] | Activity [8] | Activity [9] | inhibition (INH) [10] | Activity [11] | Activity [12] | inhibition in vivo [13] | Activity [15] | inhibition in vivo [16] | Activity [17] | Activity [18] | also measured |
| --- | --- | --- | --- | --- | --- | --- | --- | --- | --- | --- | --- | --- | --- | --- | --- | --- | --- | --- | --- |
| O=C(CO[N+](=O)[O-])NNC(=O)c1ccc(-n2[nH]c(=O)cc2-c2ccccc2O)cc1 | 17.8 µg/mL (≈ 43.1 µM) | 0.69% | – | – | – | – | 16.4% | – | – | – | 16.66% | – | – | 19.3% | – | 23% | – | – | – |
| O=C(CO[N+](=O)[O-])NNC(=O)c1ccc(-n2[nH]c(=O)cc2-c2ccc(Cl)cc2)cc1 | 21.3 µg/mL (≈ 49.4 µM) | 0.66% | – | – | – | – | 5.84% | – | – | – | 10.78% | – | – | 11.4% | – | 5.88% | – | – | – |
| O=C(CO[N+](=O)[O-])NNC(=O)c1ccc(-n2[nH]c(=O)cc2-c2ccccc2)cc1 | 26.7 µg/mL (≈ 67.3 µM) | 0.51% | – | – | – | – | 20.5% | – | – | – | 53.92% | – | – | 16.1% | – | 19.8% | – | – | – |
| O=C(CO[N+](=O)[O-])NNC(=O)c1ccc(-n2[nH]c(=O)cc2-c2ccc([N+](=O)[O-])cc2)cc1 | 49.1 µg/mL (≈ 111 µM) | 0.39% | Non-toxic | Non-toxic | Non-toxic | Non-toxic | 24% | Non-toxic | Non-toxic | Non-toxic | 45.09% | Non-toxic | Non-toxic | 27.1% | Non-toxic | 23.6% | Non-toxic | Non-toxic | – |
| COc1ccccc1-c1cc(=O)[nH]n1-c1ccc(C(=O)NNC(=O)CO[N+](=O)[O-])cc1 | 66.8 µg/mL (≈ 156 µM) | 0.32% | Non-toxic | Non-toxic | Non-toxic | Non-toxic | 57.9% | Non-toxic | Non-toxic | Non-toxic | 51.96% | Non-toxic | Non-toxic | 55.7% | Non-toxic | – | Non-toxic | Non-toxic | inhibition in vivo at 6 mg/kg ([16]; dose 6 mg/kg): 55.1% |
| O=C(O)Cc1ccccc1Nc1c(Cl)cccc1Cl [DICLOFENAC] | – | – | – | – | – | – | – | – | – | – | – | – | – | – | – | – | – | – | Activity [19]: Toxic; Activity [20]: Toxic |
| COc1ccc2c(c1)c(CC(=O)O)c(C)n2C(=O)c1ccc(Cl)cc1 [INDOMETHACIN] | – | – | – | – | – | – | – | – | – | – | 54.9% | – | – | – | – | – | – | – | inhibition in vivo at 6 mg/kg [21]: 57.9%; inhibition in vivo at 6 mg/kg [22]: 52.7%; inhibition in vivo at 6 mg/kg [23]: 58.3% |

More lines, main results first:

| EC50 [3] | Activity [14] | SMILES | Activity [1] | Activity [2] | Activity [4] | Activity [5] | inhibition in vivo [6] | Activity [7] | Activity [8] | Activity [9] | inhibition (INH) [10] | Activity [11] | Activity [12] | inhibition in vivo [13] | Activity [15] | inhibition in vivo [16] | Activity [17] | Activity [18] | also measured |
| --- | --- | --- | --- | --- | --- | --- | --- | --- | --- | --- | --- | --- | --- | --- | --- | --- | --- | --- | --- |
| 35.5 µg/mL (≈ 75.6 µM) | 0.46% | CCOC(=O)c1c(-c2ccccc2)n(-c2ccc(C(=O)NNC(=O)CO[N+](=O)[O-])cc2)[nH]c1=O | Non-toxic | Non-toxic | Non-toxic | Non-toxic | 59.6% | Non-toxic | Non-toxic | Non-toxic | 56.86% | Non-toxic | Non-toxic | 57.8% | Non-toxic | 54% | Non-toxic | Non-toxic | – |
| 28.2 µg/mL (≈ 54.8 µM) | 0.49% | CCOC(=O)c1c(-c2ccc([N+](=O)[O-])cc2)n(-c2ccc(C(=O)NNC(=O)CO[N+](=O)[O-])cc2)[nH]c1=O | – | – | – | – | 22.2% | – | – | – | 45.9% | – | – | 28.1% | – | 27.8% | – | – | – |
| 63.1 µg/mL (≈ 126 µM) | 0.35% | CCOC(=O)c1c(-c2ccccc2OC)n(-c2ccc(C(=O)NNC(=O)CO[N+](=O)[O-])cc2)[nH]c1=O | Non-toxic | Non-toxic | Non-toxic | Non-toxic | 25.1% | Non-toxic | Non-toxic | Non-toxic | 50.98% | Non-toxic | Non-toxic | 30.7% | Non-toxic | 31% | Non-toxic | Non-toxic | – |
| 70.8 µg/mL (≈ 146 µM) | 0.27% | CCOC(=O)c1c(-c2ccccc2O)n(-c2ccc(C(=O)NNC(=O)CO[N+](=O)[O-])cc2)[nH]c1=O | – | – | – | – | 21.1% | – | – | – | 10.78% | – | – | 26.6% | – | 27.8% | – | – | – |
| 50.2 µg/mL (≈ 99.6 µM) | 0.37% | CCOC(=O)c1c(-c2ccc(Cl)cc2)n(-c2ccc(C(=O)NNC(=O)CO[N+](=O)[O-])cc2)[nH]c1=O | – | – | – | – | 6.43% | – | – | – | 6.86% | – | – | 10.4% | – | 3.2% | – | – | – |
